Bioassay records deposited in PubChem BioAssay by Sanford-Burnham Center for Chemical Genomics.
Only a sample is shown.
Apaf1 activ: human Apaf-1 activation. O14727. Apaf-1 apoptosome caspase-3 activation, DEVD-Rh110 fluorescence; active compounds read low. activity change, negative = activation, % at 20 µM. hit rate 0.31% among 330,000. AID 489031;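 active = activity change at or below -40% at 20 µM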
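Material: reconstituted apoptosome of Apaf-1, cytochrome c, caspase-9, procaspase-3; times: 30 min preincubation, 50 min reaction, room temperature; measured by: fluorescence, 540 nm emission, 480 nm excitation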
Rh110 act interf: interferes with Rh110 fluorescence, flagging false Apaf-1 activators. shares compounds with Apaf1 activ. 980 tested, under 10 active. fluorescence interference (activity change), % at 20 µM, hits read low. Rh110 fluorescence interference, quenched caspase reaction, Ex480/Em540;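 active = mean activity change at or below -40% when tested at 20 µM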
Apaf-1 act conf: Apaf-1 (human) activation, single-dose confirmed; reconstituted apoptosome caspase-3 activity, DEVD-Rh110 fluorescence; active compounds read low; activity change, negative = activation, % at 20 µM; shares compounds with Apaf1 activ; hit rate 5% among 980;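 active = mean activity change at or below -40%, meaning activation of 40% or more, at 20 µM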
Fluor interf act: Apaf-1 activator counter-screen fluorescence artifact; 55 tested, under 10 active; fluorescence interference counterscreen, Apaf-1 activator assay; shares compounds with Apaf1 activ; AID 588592; EC50, µM; call rule not given here
* hit, by the source's call.

N#Cc1cn(Cc2ccncc2)c(=O)[nH]c1=O was read as Apaf1 activ -181.6*, Rh110 act interf 3.3 and Apaf-1 act conf 13.5.
CNC[C@H]1Oc2ccc(NC(=O)Nc3ccc(OC)cc3)cc2C(=O)N([C@@H](C)CO)C[C@H]1C was read as Apaf1 activ 44.7.
For CN1Cc2c(N3CCOCC3)nc3sc(C(=O)c4ccc(Br)cc4)c(N)c3c2CC1(C)C the results were Apaf1 activ 56.4.
`C=C(C)C(=O)Nc1ccc2c(c1)OCCOCCOCCO2` gave Apaf1 activ -447.5*.
For COc1ccc(OCc2cc(C(=O)NC3CCOCC3)no2)c2ccccc12 the results were Apaf1 activ 40.6.
`CN1CCN(c2ccc(S(=O)(=O)N3CCCCC3)cc2NC(=O)c2ccc3ccccc3c2)CC1` gave Apaf1 activ -154.8*, Rh110 act interf 4.2 and Apaf-1 act conf 7.6.
COc1ccc(-c2nc3nc(C)c(Cc4ccccc4)c(=O)n3[nH]2)cc1 was read as Apaf1 activ 49.5 and Fluor interf act >100.
c1ccc(-c2cn3nc4c(nc3n2)CCCC4)cc1 was read as Apaf1 activ 57.3.
CCCCCCSc1cccc(-c2nc3cc(C)ccn3c2NCc2ccccc2)c1 was read as Apaf1 activ 40.3.
Cc1ccc(N=Cc2cccc(O)c2O)c(C)c1 was read as Apaf1 activ 93.3.
Screening O=c1[nH]c(Nc2ccccc2)cc2ccccc12 returned Apaf1 activ 96.1.
For CCN1CCN(S(=O)(=O)c2ccc(Cl)c(C(=O)Nc3ccccc3N3CCCC3)c2)CC1 the results were Apaf1 activ -74.2*, Rh110 act interf 10.8 and Apaf-1 act conf 12.7.
For O=C(CSc1ccc2c(c1)OCCO2)Nc1ccc2c(c1)OCO2 the results were Apaf1 activ -577.5*, Rh110 act interf 9.8 and Apaf-1 act conf 11.1.
Screening CC1=CC(=Nc2c(C)n(C)n(-c3ccccc3)c2=O)C=CC1=O returned Apaf1 activ 43.1.
Screening C#CCOCCOCCOCCNc1nc(N2CCN(C(=O)C([C@@H](C)O)n3cc([C@@H](N)CCCCN)nn3)CC2)nc(N2CCN(C(=O)[C@H](CO)n3cc([C@@H](N)C(C)C)nn3)CC2)n1 (stereo partly drawn) returned Apaf1 activ 52.5.
Screening O=C(Cc1ccccc1Cl)NC1(O)C(=O)c2ccccc2C1=O returned Apaf1 activ 88.8.
Screening CN(C)CCCNS(=O)(=O)c1ccc(N2CCC(c3ccc(Cl)cc3)=N2)cc1 returned Apaf1 activ 73.4.
`COc1cc(/C=N/N=C(N)N)ccc1OCc1ccc(Cl)cc1` gave Apaf1 activ 40.1.
For CCOC(=O)c1c2c(n(C)c1C)C(=O)C(=O)c1ccc(Br)cc1-2 the results were Apaf1 activ 95.6.
Screening CN1CCN(c2cc(N3CCN(C(=O)c4ccco4)CC3)c3c4c(onc24)-c2ccccc2C3=O)CC1 returned Apaf1 activ 82.4.
`CC(=O)Nc1ccc(S(=O)(=O)NC2=C(N3CCN(C)CC3)C(=O)c3ccccc3C2=O)cc1` gave Apaf1 activ 60.3.
For Fc1ccc(NC(=S)Nc2cccc3cnccc23)cc1 the results were Apaf1 activ 95.1.
COc1cccc2c(=O)c3cccc(N)c3[nH]c12 was read as Apaf1 activ 69.9.
Oc1cccc2c(NC(=S)Nc3ccc(OC(F)F)cc3)cccc12 was read as Apaf1 activ 65.3.
Screening O=C1C(Cl)=C(N2CCC(C(=O)O)CC2)C(=O)c2ccccc21 returned Apaf1 activ 74.9.
For O=C1NC(=O)[C@@H]2C3c4ccccc4C=CN3[C@H](C(=O)c3cccs3)[C@H]12 (stereo partly drawn) the results were Apaf1 activ 47.4.
`CCCCCCCCCCOC(=O)Cn1c(COc2ccc(OC)cc2)[n+](C)c2ccccc21` gave Apaf1 activ 72.4.
For Cn1c(=O)n(C)c2cc(/C=N/NC(=O)c3cc4cc(Br)ccc4o3)ccc21 the results were Apaf1 activ 43.0.
`CCOc1ccc(OCC(=O)OCn2c(SC)nnc(C)c2=O)cc1` gave Apaf1 activ -75.9*, Rh110 act interf -1.8 and Apaf-1 act conf 3.0.
Screening CC/C(=C(\c1ccc(O)cc1)c1ccc(OCCN(C)C)cc1)c1ccccc1 returned Apaf1 activ 65.3.
For CN(C)CCCNc1cc(C(C)(C)C)nc2c(-c3ccc(Cl)cc3)cnn12 the results were Apaf1 activ 58.3.
O=C(/C=C/Nc1ccc(F)c(F)c1)c1ccc(Br)cc1 was read as Apaf1 activ -103.2*, Rh110 act interf 3.6 and Apaf-1 act conf 14.7.
Screening O=C(O)c1cc(O)c2c(c1)[C@H]([C@H]1c3cc(C(=O)O)cc(O)c3C(=O)c3c(O[C@@H]4O[C@H](CO)[C@@H](O)[C@H](O)[C@H]4O)cccc31)c1cccc(OC3O[C@H](CO)[C@@H](O)[C@H](O)[C@H]3O)c1C2=O (stereo partly drawn) returned Apaf1 activ 88.9.
For Cc1ccc2c(c1)c1ccc3c(c1n2C)C(=O)C=CC3=O the results were Apaf1 activ 56.5.
`O=C1NC(=Nc2ccccc2)S/C1=C/c1cccs1` gave Apaf1 activ -300.3*, Rh110 act interf 7.3 and Apaf-1 act conf 14.7.
Screening CCOc1cc(N(CC)CC)ccc1/C=C(/C#N)c1nc2ccccc2[nH]1 returned Apaf1 activ -46.0*, Rh110 act interf -2.1 and Apaf-1 act conf 16.9.
Screening CC(C)c1c(Cl)c(O)c(-c2ccccc2)c(=O)n1-c1ccc(F)cc1 returned Apaf1 activ -40.4*, Rh110 act interf -6.1 and Apaf-1 act conf 12.0.
Screening Cc1[nH]c(=O)[nH]c(=O)c1CSCC(=O)OCC(=O)c1ccc(Br)cc1 returned Apaf1 activ -139.4*, Rh110 act interf -2.8 and Apaf-1 act conf 15.2.
`Cc1ccc(NC(=O)CC(C)N2CCCC2)cc1` (stereo not drawn) gave Apaf1 activ -78.7*, Rh110 act interf 10.5 and Apaf-1 act conf 13.2.
`CCOC(=O)c1[nH]c2ccc(Br)cc2c1NC(=O)CCN1CCCC(C)C1` (stereo not drawn) gave Apaf1 activ 97.3.
COc1cccc(C(C[N+](=O)[O-])c2c(C)[nH]n(-c3ccccc3)c2=O)c1 (stereo not drawn) was read as Apaf1 activ 97.0.
`O=C(Nc1cccc2cccnc12)c1cccc([N+](=O)[O-])c1` gave Apaf1 activ -342.3*, Rh110 act interf 10.0 and Apaf-1 act conf 17.1.
For O=C(c1ccccc1)C(O)c1ccccc1 (stereo not drawn) the results were Apaf1 activ -40.9*, Rh110 act interf 4.1 and Apaf-1 act conf 4.2.
